target: T1, Caspase-1 (Homo sapiens) (UniProt P29466); test: Second order rate constant of inactivation for compound was measured against Interleukin-1-beta converting enzyme partially purified from THP-1 cells
T1 sequence (whole entry): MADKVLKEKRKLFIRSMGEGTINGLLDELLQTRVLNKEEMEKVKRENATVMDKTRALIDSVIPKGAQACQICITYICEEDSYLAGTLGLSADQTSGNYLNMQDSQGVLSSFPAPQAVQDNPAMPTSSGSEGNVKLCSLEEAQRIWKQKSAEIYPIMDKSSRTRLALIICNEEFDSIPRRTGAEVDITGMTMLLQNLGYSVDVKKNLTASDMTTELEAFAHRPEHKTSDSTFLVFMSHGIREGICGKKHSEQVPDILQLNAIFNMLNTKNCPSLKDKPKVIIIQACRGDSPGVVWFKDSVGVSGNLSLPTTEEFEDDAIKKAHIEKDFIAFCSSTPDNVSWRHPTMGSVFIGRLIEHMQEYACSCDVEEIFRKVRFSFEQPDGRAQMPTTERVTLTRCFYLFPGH
Method in brief: (§1)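 ICE was partially purified from THP-1 cells by DEAE-Sephacel and Sephadex G-75 steps. Fluorescence progress curves were recorded at 37 °C over 30 min, and the nonlinear curves were analysed by the Tian–Tsou method. Standard error was <10%.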

k obs / 1 [M⁻¹ s⁻¹]	SMILES
90000	O=C(O)C[C@H](NC(=O)Cn1c(-c2ccc(F)cc2)ncc(NS(=O)(=O)c2ccccc2)c1=O)C(=O)COC(=O)c1c(Cl)cccc1Cl
148000	O=C(O)C[C@H](NC(=O)Cn1c(-c2ccc(F)cc2)ncc(NC(=O)NCc2ccccc2)c1=O)C(=O)COC(=O)c1c(Cl)cccc1Cl
268000	O=C(O)C[C@H](NC(=O)Cn1c(-c2ccc(F)cc2)ncc(NC(=O)OCc2ccccc2)c1=O)C(=O)COC(=O)c1c(Cl)cccc1Cl
95000	Cc1ncc(NC(=O)OCc2ccccc2)c(=O)n1CC(=O)N[C@@H](CC(=O)O)C(=O)COc1cc(C(F)(F)F)nn1-c1ccccc1
46000	O=C(O)C[C@H](NC(=O)Cn1c(-c2ccc(F)cc2)ncc(NC(=O)c2ccco2)c1=O)C(=O)COC(=O)c1c(Cl)cccc1Cl
90000	CN(C)CCCCCC(=O)Nc1cnc(-c2ccc(F)cc2)n(CC(=O)N[C@@H](CC(=O)O)C(=O)COC(=O)c2c(Cl)cccc2Cl)c1=O
432000	CC(C)[C@H](NC(=O)OCc1ccccc1)C(=O)N[C@@H](C)C(=O)N[C@@H](CC(=O)O)C(=O)COC(=O)c1c(Cl)cccc1Cl
36000	Nc1cnc(-c2ccc(F)cc2)n(CC(=O)N[C@@H](CC(=O)O)C(=O)COC(=O)c2c(Cl)cccc2Cl)c1=O
145000	O=C(O)C[C@H](NC(=O)Cn1c(-c2cccnc2)ncc(NC(=O)OCc2ccccc2)c1=O)C(=O)COc1cc(C(F)(F)F)nn1-c1ccccc1

target: T1, Caspase-1 (Homo sapiens); test: The binding affinity of compound was measured against Interleukin-1-beta converting enzyme in monocytic cells; type: cell-based
Method in brief: as §1, with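 “steps. The assay buffer was 10 mM HEPES pH 7.5 with 25% glycerol and 1 mM DTT, and the substrate was 10 μM Suc-Tyr-Val-Ala-Asp-AMC.” for “steps.”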

k obs / 1 [M⁻¹ s⁻¹]	SMILES
145000	O=C(O)C[C@H](NC(=O)Cn1c(-c2ccc(F)cc2)ncc(NC(=O)OCc2ccccc2)c1=O)C(=O)COP(=O)(c1ccccc1)c1ccccc1
157000	O=C(O)C[C@H](NC(=O)Cn1c(-c2ccc(F)cc2)ncc(NC(=O)OCc2ccccc2)c1=O)C(=O)COc1cc(C(F)(F)F)nn1-c1ccccc1

— ChEMBL document CHEMBL1129346, “First examples of peptidomimetic inhibitors of interleukin-1 beta converting enzyme” (J Med Chem, 1996)
